Results published in ChEMBL document CHEMBL1140329, “Control of protein-protein interactions: structure-based discovery of low molecular weight inhibitors of the interactions between Pin1 WW domain and phosphopeptides” (J Med Chem, 2005).
pKd: −log10 of the molar value. Where a SMILES comes first, the peptide text is derived from it. [ ]: non-standard residue; d: D form. The star is where a group is joined. pT = C[C@@H](OP(=O)(O)O)[C@H](N)C(=O)O; Fmoc = O=C(OCC1c2ccccc2-c2ccccc21)*; Hydrocinnamoyl = O=C(CCc1ccccc1)*; ΔPro = O=C(O)[C@@H]1C=CCN1; Thz = O=C(O)[C@@H]1CSCN1; PhAc = O=C(Cc1ccccc1)*

Target: Peptidyl-prolyl cis-trans isomerase NIMA-interacting 1 (Homo sapiens, UniProt Q13526)
Sequence (Q13526 whole entry): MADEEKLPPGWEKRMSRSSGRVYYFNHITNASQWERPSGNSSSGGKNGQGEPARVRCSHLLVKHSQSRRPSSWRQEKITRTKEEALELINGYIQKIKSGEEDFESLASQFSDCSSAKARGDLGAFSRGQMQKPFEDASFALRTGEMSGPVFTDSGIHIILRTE
Experiment: Dissociation constant for human peptidyl-prolyl cis-trans isomerase NIMA-interacting 1
Summary of the method: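 15N-labeled Pin1 WW domain (His6-tagged, expressed in E. coli BL21(DE3)) in 25 mM deuterated Tris-HCl pH 6.8, 50 mM NaCl, 5 mM DTT, 2.5 mM EDTA, 10% D2O; 600 MHz 1H-15N HSQC at 293 K. 50 μM protein titrated with ligand 0.025–1 mM final; chemical shift perturbations fitted to a single-site equation for KD.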

pKd	SMILES
< 2.70	NC(=O)[C@@H]1CCCN1C(=O)CCNS(=O)(=O)C(F)(F)F
3.40	CC(=O)N[C@H](C(=O)N1CSC[C@H]1C(N)=O)[C@@H](C)OP(=O)(O)O (Ac-[pT]-[Thz]-NH2)
< 2.70	CC(=O)N[C@@H](CCC(=O)O)C(=O)N1CCC[C@H]1C(N)=O (Ac-Glu-Pro-NH2)
4.74	CC(=O)N[C@H](C(=O)N1CC=C[C@H]1C(N)=O)[C@@H](C)OP(=O)(O)O (Ac-[pT]-[ΔPro]-NH2)
4.42	C[C@@H](OP(=O)(O)O)[C@H](NC(=O)C(c1ccccc1)c1ccccc1)C(=O)N1CCC[C@H]1C(N)=O
3.85	CC(=O)N[C@H](C(=O)N1CCCCC1C(N)=O)C(C)OP(=O)(O)O (single isomer, unassigned)
3.38	CC(=O)N[C@H](C(=O)N1C[C@@H](F)C[C@H]1C(N)=O)[C@@H](C)OP(=O)(O)O
4.49	C[C@@H](OP(=O)(O)O)[C@H](NC(=O)CCc1ccccc1)C(=O)N1CCC[C@H]1C(N)=O (Hydrocinnamoyl-[pT]-Pro-NH2)
3.27	NC(=O)[C@@H]1CCCN1C(=O)[C@H](CCCCNc1c(O)c(=O)c1=O)NC(=O)OCC1c2ccccc2-c2ccccc21
4.46	C[C@@H](OP(=O)(O)O)[C@H](NC(=O)Cc1ccccc1)C(=O)N1CCC[C@H]1C(N)=O (PhAc-[pT]-Pro-NH2)
< 2.70	NC(=O)[C@@H]1CCCN1C(=O)CCC(=O)O
3.10	CC(=O)N[C@H](C(=O)N1CC(O)CC1C(N)=O)[C@@H](C)OP(=O)(O)O (single isomer, unassigned)
5.30	C[C@@H](OP(=O)(O)O)[C@H](NC(=O)CCC(C)(c1ccc(O)cc1)c1ccc(O)cc1)C(=O)N1CC=C[C@H]1C(N)=O
4.82	C[C@@H](OP(=O)(O)O)[C@H](NC(=O)OCC1c2ccccc2-c2ccccc21)C(=O)N1CCC[C@H]1C(N)=O (Fmoc-[pT]-Pro-NH2)
4.44	CC(=O)N[C@H](C(=O)N1CC(F)CC1C(N)=O)[C@@H](C)OP(=O)(O)O (single isomer, unassigned)
< 2.70	NC(=O)[C@@H]1CCCN1C(=O)CCCC(=O)O
4.18	C[C@@H](OP(=O)(O)O)[C@H](NC(=O)OCC1c2ccccc2-c2ccccc21)C(=O)N1CC=C[C@H]1C(N)=O (Fmoc-[pT]-[ΔPro]-NH2)
4.32	C[C@@H](OP(=O)(O)O)[C@H](NC(=O)CCCCc1ccccc1)C(=O)N1CCC[C@H]1C(N)=O
3.04	NC(=O)[C@@H]1CCCN1C(=O)[C@H](CCC/N=c1\c(O)c(O)c1=O)NC(=O)OCC1c2ccccc2-c2ccccc21
3.80	CC(=O)N[C@H](C(=O)N1CCC1C(N)=O)C(C)OP(=O)(O)O (single isomer, unassigned)
< 2.70	NC(=O)[C@@H]1CCCN1C(=O)CCP(=O)(O)O
4.52	C[C@@H](OP(=O)(O)O)[C@H](NC(=O)CCCc1ccccc1)C(=O)N1CCC[C@H]1C(N)=O
< 2.70	NC(=O)[C@@H]1CCCN1C(=O)CC/N=c1\c(O)c(O)c1=O
4.55	C[C@@H](OP(=O)(O)O)[C@H](NC(=O)CCCc1ccccc1)C(=O)N1CC=C[C@H]1C(N)=O
4.00	CC(=O)N[C@H](C(=O)N1CCC[C@@H]1C(N)=O)[C@@H](C)OP(=O)(O)O
